Reference: ChEMBL document CHEMBL1126114, “A novel orally active inhibitor of IL-1 generation: synthesis and structure-activity relationships of 3-(4-hydroxy-1-naphthalenyl)-2-propenoic acid derivatives” (J Med Chem, 1992)
Several values for one entry are separate records, joined by “and”; a condition that tells them apart may be missing. Equal values may be shown once.

Assays:
Rattus norvegicus [1] = experiment: The compound was tested for IL-1 generation on CMC-LPS air-pouch model at 12.5 mg/Kg by oral administration; assay type: functional, organism-based
Summary of the method: (§1)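 Rats got 10 mL subcutaneous dorsal air, then 6 mL sterile 2% (w/v) CMC-Na in saline into the pouch 24 h later, then 5 ng LPS in 0.5 mL saline 24 h after that. Compound given orally as a suspension in 0.5% methyl cellulose 2 h before LPS. Exudate collected 4 h after LPS. Extra- plus intracellular IL-1 measured by LAF assay against a human recombinant IL-1α curve. Percent inhibition versus control; five rats per group.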

Rattus norvegicus [2] = experiment: The compound was tested for IL-1 generation on CMC-LPS air-pouch model at 25 mg/Kg by oral administration; assay type: functional, organism-based; summary of the method: as §1
Rattus norvegicus [3] = experiment: % inhibition against arthritis on adjuvant-untreated paw in rats at 100 mg/Kg by oral administration; assay type: functional
Summary of the method: (§2)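 Adjuvant arthritis in rats; drug given orally once daily from the first day of adjuvant treatment. Swelling of the adjuvant-untreated paw measured by plethysmometer on day 15 after adjuvant; % inhibition versus control. Mean ± SEM of 6–10 animals; significance versus control.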

Rattus norvegicus [4] = experiment: % inhibition against arthritis on adjuvant-untreated paw in rats at 12.5 mg/Kg by oral administration; assay type: functional; summary of the method: as §2
Rattus norvegicus [5] = experiment: % inhibition against arthritis on adjuvant-untreated paw in rats at 25 mg/Kg by oral administration; assay type: functional; summary of the method: as §2
Rattus norvegicus [6] = experiment: % inhibition against arthritis on adjuvant-untreated paw in rats at 50 mg/Kg by oral administration; assay type: functional; summary of the method: as §2
Rattus norvegicus [7] = experiment: The compound was tested for PGE-2 generation on CMC-LPS air-pouch model at 100 mg/Kg by oral administration; assay type: functional, organism-based
Summary of the method: (§3)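 Rat dorsal air pouch: CMC-Na (2% w/v, 6 mL) injected 24 h after the air, LPS (5 ng) 24 h after that. Oral dosing as a suspension in 0.5% methyl cellulose 2 h before LPS. Exudate sampled 4 h post-LPS; PGE2 in the exudate supernatant measured by radioimmunoassay. Percent inhibition versus control; five animals per group.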

Rattus norvegicus [8] = experiment: The compound was tested for PGE-2 generation on CMC-LPS air-pouch model at 12.5 mg/Kg by oral administration; assay type: functional, organism-based; summary of the method: as §3
Rattus norvegicus [9] = experiment: The compound was tested for PGE-2 generation on CMC-LPS air-pouch model at 200 mg/Kg by oral administration; assay type: functional, organism-based; summary of the method: as §3
Rattus norvegicus [10] = experiment: The compound was tested for PGE-2 generation on CMC-LPS air-pouch model at 25 mg/Kg by oral administration; assay type: functional, organism-based; summary of the method: as §3
Rattus norvegicus [11] = experiment: The compound was tested for PGE-2 generation on CMC-LPS air-pouch model at 50 mg/Kg by oral administration; assay type: functional, organism-based; summary of the method: as §3
Rattus norvegicus [12] = experiment: In vivo percent inhibition of IL-1 generation in rat CMC-LPS air pouch model at 100 uM concentration (local administration); assay type: functional
Summary of the method: (§4)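 Rat air pouch: 10 mL air s.c. into the dorsum, 2% CMC-Na in saline 24 h later, then LPS 5 ng 24 h after CMC. Compound given locally in 5% EtOH-RPMI with 30% autologous serum, 100 μM final in exudate, at 30 min before and just before LPS. Exudate IL-1 (extra- plus intracellular) read by LAF at 4 h. n=5; % inhibition ± SEM.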

Rattus norvegicus [13] = experiment: Compound was evaluated in vivo for the percent inhibition of IL-1 generation in rat CMC-LPS air pouch model at 50 mg/Kg concentration (oral administration); assay type: functional
Summary of the method: (§5)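 Rat CMC-LPS air pouch: air s.c., 2% CMC-Na 24 h later, LPS 5 ng 24 h after that. Compound given orally in 0.5% methyl cellulose 2 h before LPS. Exudate collected at 4 h; IL-1 (extra- plus intracellular) read by LAF assay against a recombinant human IL-1α curve.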

Rattus norvegicus [14] = experiment: Inhibitory activity against Granuloma on CMC-LPS air-pouch model at 100 mg/Kg by oral administration; assay type: functional
Summary of the method: (§6)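 Rat CMC-LPS air pouch (air, 2% CMC-Na, then LPS 5 ng). Oral dosing in 0.5% methyl cellulose 2 h before LPS. Granuloma wet weight determined 5 days after LPS; % inhibition versus control, with an LPS-free group included.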

Rattus norvegicus [15] = experiment: Inhibitory activity against Granuloma on CMC-LPS air-pouch model at 12.5 mg/Kg by oral administration; assay type: functional; summary of the method: as §6
Rattus norvegicus [16] = experiment: Inhibitory activity against Granuloma on CMC-LPS air-pouch model at 200 mg/Kg by oral administration; assay type: functional; summary of the method: as §6
Rattus norvegicus [17] = experiment: Inhibitory activity against Granuloma on CMC-LPS air-pouch model at 25 mg/Kg by oral administration; assay type: functional; summary of the method: as §6
Rattus norvegicus [18] = experiment: Inhibitory activity against IL-1 on CMC-LPS air-pouch model at 100 mg/Kg by oral administration; assay type: functional; summary of the method: as §5
Rattus norvegicus [19] = experiment: Inhibitory activity against IL-1 on CMC-LPS air-pouch model at 12.5 mg/Kg by oral administration; assay type: functional; summary of the method: as §5
Rattus norvegicus [20] = experiment: Inhibitory activity against IL-1 on CMC-LPS air-pouch model at 200 mg/Kg by oral administration; assay type: functional; summary of the method: as §5
Rattus norvegicus [21] = experiment: Inhibitory activity against IL-1 on CMC-LPS air-pouch model at 25 mg/Kg by oral administration; assay type: functional; summary of the method: as §5
Rattus norvegicus [22] = experiment: Inhibitory activity against IL-1 on CMC-LPS air-pouch model at 50 mg/Kg by oral administration; assay type: functional; summary of the method: as §5
Rattus norvegicus [23] = experiment: Inhibitory activity against PGE-2 on CMC-LPS air-pouch model at 100 mg/Kg by oral administration; assay type: functional
Summary of the method: (§7)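 Rat CMC-LPS air pouch (air, 2% CMC-Na, then LPS 5 ng). Oral dosing in 0.5% methyl cellulose 2 h before LPS. PGE2 in the exudate supernatant collected 4 h after LPS, measured by radioimmunoassay.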

Rattus norvegicus [24] = experiment: Inhibitory activity against PGE-2 on CMC-LPS air-pouch model at 12.5 mg/Kg by oral administration; assay type: functional; summary of the method: as §7
Rattus norvegicus [25] = experiment: Inhibitory activity against PGE-2 on CMC-LPS air-pouch model at 200 mg/Kg by oral administration; assay type: functional; summary of the method: as §7
Rattus norvegicus [26] = experiment: Inhibitory activity against PGE-2 on CMC-LPS air-pouch model at 25 mg/Kg by oral administration; assay type: functional; summary of the method: as §7
Rattus norvegicus [27] = experiment: Inhibitory activity against PGE-2 on CMC-LPS air-pouch model at 50 mg/Kg by oral administration; assay type: functional; summary of the method: as §7
Rattus norvegicus [28] = experiment: Activity against arthritis on adjuvant-untreated paw in rats at 25 mg/Kg by oral administration; assay type: functional; summary of the method: as §2
Rattus norvegicus [29] = experiment: Activity against arthritis on adjuvant-untreated paw in rats at 50 mg/Kg by oral administration; assay type: functional; summary of the method: as §2
Rattus norvegicus [30] = experiment: Activity against arthritis on adjuvant-untreated paw in rats at 100 mg/Kg by oral administration; assay type: functional; summary of the method: as §2
Rattus norvegicus [31] = experiment: Activity against arthritis on adjuvant-untreated paw in rats at 12.5 mg/Kg by oral administration; assay type: functional; summary of the method: as §2
Rattus norvegicus [32] = experiment: The compound was tested for Granuloma generation on CMC-LPS air-pouch model at 25 mg/Kg by oral administration; assay type: functional; summary of the method: as §6
Rattus norvegicus [33] = experiment: The compound was tested for Granuloma generation on CMC-LPS air-pouch model at 50 mg/Kg by oral administration; assay type: functional; summary of the method: as §6
Rattus norvegicus [34] = experiment: The compound was tested for Granuloma generation on CMC-LPS air-pouch model at 100 mg/Kg by oral administration; assay type: functional; summary of the method: as §6
Rattus norvegicus [35] = experiment: The compound was tested for Granuloma generation on CMC-LPS air-pouch model at 12.5 mg/Kg by oral administration; assay type: functional; summary of the method: as §6
Rattus norvegicus [36] = experiment: The compound was tested for Granuloma generation on CMC-LPS air-pouch model at 200 mg/Kg by oral administration; assay type: functional; summary of the method: as §6
Rattus norvegicus [37] = experiment: Inhibitory activity against Granuloma on CMC-LPS air-pouch model at 50 mg/Kg by oral administration; assay type: functional; summary of the method: as §6
Homo sapiens = species on record: Homo sapiens; experiment: In vitro inhibitory activity against IL-1 generation by using human monocyte; assay type: functional
Summary of the method: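 Healthy-donor peripheral mononuclear cells, adhered 1.5 h in RPMI 1640 with 10% heat-inactivated autologous serum. Adherent monocytes then stimulated with LPS 1 μg/mL for 16–18 h in 1% autologous serum with 0.1% ethanol, ± drug. Extra- plus intracellular IL-1 read by LAF assay against a recombinant human IL-1β curve. IC50 by least squares; mean of ≥2 experiments.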

Rattus norvegicus [38] = species on record: Rattus norvegicus; experiment: In vitro inhibitory activity against IL-1 generation by using rat exudated macrophages; assay type: functional
Summary of the method: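 Fisher rat peritoneal exudate cells collected 4 days after i.p. 2.5% glycogen. Cells adhered 1.5 h at 37 °C in 1% normal rat serum. Adherent macrophages stimulated with LPS 1 ng/mL for 4 h ± compound. Intracellular IL-1 read by LAF assay against a recombinant human IL-1α curve. IC50 by least squares; mean of duplicates.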

Rattus norvegicus [39] = experiment: Compound was evaluated in vivo for the percent inhibition of IL-1 generation in rat CMC-LPS air pouch model at 100 uM concentration; assay type: functional; summary of the method: as §4

Q: Which results are given for CCc1cccc2c(/C=C(/C)C(=O)O)cc(OC)c(O)c12?
A: Concentration (Rattus norvegicus [1]): 1290 U/mL; Concentration (Rattus norvegicus [2]): 1030 U/mL; inhibition in vivo at 100 mg/kg (Rattus norvegicus [3]): 51.4%; inhibition in vivo at 12.5 mg/kg (Rattus norvegicus [4]): 20.1%; inhibition in vivo at 25 mg/kg (Rattus norvegicus [5]): 34.1%; inhibition in vivo at 50 mg/kg (Rattus norvegicus [6]): 38.8%; Concentration (Rattus norvegicus [7]): 0.8 ng/mL; Concentration (Rattus norvegicus [8]): 5.9 ng/mL; Concentration (Rattus norvegicus [9]): 0.9 ng/mL; Concentration (Rattus norvegicus [10]): 5.2 ng/mL; Concentration (Rattus norvegicus [11]): 2.9 ng/mL; Inhibition (Rattus norvegicus [12]): 94% and 91%; inhibition in vivo at 50 mg/kg (Rattus norvegicus [13]): 65%; inhibition in vivo at 100 mg/kg (Rattus norvegicus [14]): 76%; inhibition in vivo at 12.5 mg/kg (Rattus norvegicus [15]): < 25%; inhibition in vivo at 200 mg/kg (Rattus norvegicus [16]): 87%; inhibition in vivo at 25 mg/kg (Rattus norvegicus [17]): 37%; inhibition in vivo at 100 mg/kg (Rattus norvegicus [18]): 84%; inhibition in vivo at 12.5 mg/kg (Rattus norvegicus [19]): < 25%; inhibition in vivo at 200 mg/kg (Rattus norvegicus [20]): 91%; inhibition in vivo at 25 mg/kg (Rattus norvegicus [21]): 40%; inhibition in vivo at 50 mg/kg (Rattus norvegicus [22]): 65%; inhibition in vivo at 100 mg/kg (Rattus norvegicus [23]): 91%; inhibition in vivo at 12.5 mg/kg (Rattus norvegicus [24]): 35%; inhibition in vivo at 200 mg/kg (Rattus norvegicus [25]): 90%; inhibition in vivo at 25 mg/kg (Rattus norvegicus [26]): 43%; inhibition in vivo at 50 mg/kg (Rattus norvegicus [27]): 68%; Swelling (Rattus norvegicus [28]): 36.4%; Swelling (Rattus norvegicus [29]): 33.8%; Swelling (Rattus norvegicus [30]): 26.8%; Swelling (Rattus norvegicus [31]): 44.1%; Wet weight (Rattus norvegicus [32]): 1.61 g; Wet weight (Rattus norvegicus [33]): 1.49 g; Wet weight (Rattus norvegicus [34]): 1.25 g; Wet weight (Rattus norvegicus [35]): 1.93 g; Wet weight (Rattus norvegicus [36]): 1.16 g; inhibition in vivo at 50 mg/kg (Rattus norvegicus [37]): 49%

Q: How did the IC50 (Homo sapiens) turn out when CCc1cccc2c(/C=C/C(=O)O)cc(Cl)c(O)c12 was run?
A: Its IC50 is 5.4 µM.

Q: And the IC50 (Rattus norvegicus [38])?
A: The IC50 was 6 µM.

Q: What about the Inhibition (Rattus norvegicus [39]) of the same compound?
A: The Inhibition was less than 25%.
